From ChEMBL document CHEMBL1157042, “Triazole incorporated thiazoles as a new class of anticonvulsants: design, synthesis and in vivo screening” (Eur J Med Chem, 2010)
The source made the active and inactive calls.

What was measured:
Mus musculus [1] = assay: Anticonvulsant activity in Swiss albino mouse assessed as inhibition of PTZ-induced motor impairment at 300 mg/kg, ip after 4 hrs; type: functional, organism-based; design: dose 300 mg/kg
Method in brief: (§1)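 Albino mice of either sex (25–30 g), 6 per group. Test compound was given i.p. in polyethylene glycol at 30, 100 or 300 mg/kg, and subcutaneous pentylenetetrazole challenge followed 0.5 h or 4.0 h later. Activity was scored as protection in half or more of the mice.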

Mus musculus [2] = assay: Neurotoxicity in Swiss albino mouse at 300 mg/kg, ip after 4 hrs; type: toxicity, organism-based; design: dose 300 mg/kg, route intraperitoneal; settings: in vivo
Mus musculus [3] = assay: Anticonvulsant activity in Swiss albino mouse assessed as inhibition of maximum electric shock-induced motor impairment at 300 mg/kg, ip after 0.5 hrs; type: functional, organism-based; design: dose 300 mg/kg
Method in brief: (§2)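 Albino mice of either sex (25–30 g), 6 per group, given drug i.p. in polyethylene glycol at 30, 100 and 300 mg/kg. Maximal electroshock was applied at 0.5 h and 4.0 h. Protection meant abolition of hind limb tonic extension.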

Mus musculus [4] = assay: Neurotoxicity in Swiss albino mouse at 300 mg/kg, ip after 0.5 hrs; type: toxicity, organism-based; design: dose 300 mg/kg, route intraperitoneal; settings: in vivo
Mus musculus [5] = assay: Anticonvulsant activity in ip dosed Swiss albino mouse assessed as inhibition of PTZ-induced motor impairment after 0.5 hrs; type: functional; settings: read-out: MED
Method in brief: (§3)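 Albino mice of either sex (25–30 g), 6 per group, dosed i.p. in polyethylene glycol at 30, 100 or 300 mg/kg. Subcutaneous pentylenetetrazole was given at 0.5 h or 4.0 h, and mice were watched for 30 min. Protection meant no threshold seizure (single clonic spasm episode of at least 5 s). The value is the minimum dose protecting half or more.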

Mus musculus [6] = assay: Anticonvulsant activity in ip dosed Swiss albino mouse assessed as inhibition of maximum electric shock-induced motor impairment after 4 hrs; type: functional; settings: read-out: MED
[7] = Neurotoxicity in ip dosed Swiss albino mouse after 0.5 hrs; type: toxicity, organism-based; settings: in vivo
Method in brief: (§4)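 Albino mice of either sex (25–30 g), 6 per group, received i.p. doses of 30, 100 and 300 mg/kg in polyethylene glycol. Trained mice were tested on the rotorod at 0.5 h and 4.0 h. Neurotoxicity was failure to keep balance on the rod for at least 1 min in each trial. The value recorded is the minimum dose affecting half or more of the mice.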

[8] = Neurotoxicity in ip dosed Swiss albino mouse after 4 hrs; type: toxicity, organism-based; settings: in vivo; method in brief: as §4
Mus musculus [9] = assay: Anticonvulsant activity in Swiss albino mouse assessed as inhibition of PTZ-induced motor impairment at 300 mg/kg, ip after 0.5 hrs; type: functional, organism-based; design: dose 300 mg/kg; method in brief: as §1
Mus musculus [10] = assay: Anticonvulsant activity in ip dosed Swiss albino mouse assessed as inhibition of PTZ-induced motor impairment after 4 hrs; type: functional; settings: read-out: MED; method in brief: as §3
Mus musculus [11] = assay: Anticonvulsant activity in ip dosed Swiss albino mouse assessed as inhibition of maximum electric shock-induced motor impairment after 0.5 hrs; type: functional; settings: read-out: MED
Mus musculus [12] = assay: Anticonvulsant activity in Swiss albino mouse assessed as inhibition of maximum electric shock-induced motor impairment at 300 mg/kg, ip after 4 hrs; type: functional, organism-based; design: dose 300 mg/kg; method in brief: as §2
Mus musculus [13] = assay: Anticonvulsant activity in ip dosed Swiss albino mouse assessed as inhibition of PTZ-induced motor impairment; type: functional

Row | Compound | inhibition (Mus musculus [1]) | Activity (Mus musculus [2]) | inhibition (Mus musculus [3]) | Activity (Mus musculus [4]) | minimal effective dose (Mus musculus [5]) [mg/kg] | minimal effective dose (Mus musculus [6]) [mg/kg] | MTD at 0.5 h [7] [mg/kg] | MTD at 4 h [8] [mg/kg] | inhibition (Mus musculus [9]) | minimal effective dose (Mus musculus [10]) [mg/kg] | minimal effective dose (Mus musculus [11]) [mg/kg] | inhibition (Mus musculus [12]) | ED50 (Mus musculus [13]) [mg/kg]
1 | Cc1ccc(-n2c(Nc3nc(-c4ccccc4)cs3)n[nH]c2=S)cc1 | inactive | Non-toxic | inactive | Non-toxic | 300 | 300 |  |  |  |  |  |  | 
2 | O=[N+]([O-])c1ccc(-c2csc(Nc3n[nH]c(=S)n3-c3ccccc3)n2)cc1 | inactive |  | inactive |  |  | 300 | 300 | 300 | inactive |  |  |  | 
3 | COc1ccc(-n2c(Nc3nc(-c4ccccc4)cs3)n[nH]c2=S)cc1 |  | Non-toxic |  | Non-toxic |  | 100 |  |  | inactive | 300 | 100 |  | 
4 | Cc1ccc(-n2c(Nc3nc(-c4ccc([N+](=O)[O-])cc4)cs3)n[nH]c2=S)cc1 | inactive |  |  |  | 300 | 300 | 100 | 100 |  |  | 100 |  | 
5 | Cc1ccc(-n2c(Nc3nc(-c4ccc(Cl)cc4)cs3)n[nH]c2=S)cc1 | inactive |  |  | Non-toxic |  | 300 |  | 300 | inactive |  | 300 |  | 
6 | COc1ccc(-n2c(Nc3nc(-c4ccc([N+](=O)[O-])cc4)cs3)n[nH]c2=S)cc1 |  |  |  | Non-toxic |  | 300 |  | 300 | inactive | 300 | 100 |  | 
7 | S=c1[nH]nc(Nc2nc(-c3ccccc3)cs2)n1-c1ccccc1 |  |  |  | Non-toxic |  |  |  | 300 | inactive | 300 | 300 | inactive | 
8 | S=c1[nH]nc(Nc2nc(-c3ccc(Br)cc3)cs2)n1-c1ccccc1 | inactive |  |  | Non-toxic |  | 300 |  | 300 | inactive |  |  |  | 
9 | CCCC(CCC)C(=O)[O-].[Na+] [VALPROATE SODIUM] |  |  |  |  |  |  |  |  |  |  |  |  | 149
10 | Cc1ccccc1-n1c(Nc2nc(-c3ccccc3)cs2)n[nH]c1=S | inactive |  |  | Non-toxic |  |  |  | 300 | inactive |  | 100 | inactive | 
11 | COc1ccccc1-n1c(Nc2nc(-c3ccccc3)cs2)n[nH]c1=S | inactive | Non-toxic |  | Non-toxic |  | 300 |  |  | inactive |  | 100 |  | 
12 | S=c1[nH]nc(Nc2nc(-c3ccc(Cl)cc3)cs2)n1-c1ccccc1 | inactive | Non-toxic | inactive | Non-toxic |  | 300 |  |  | inactive |  |  |  | 
